Results: ChEMBL document CHEMBL3877291, “Structure-guided design of novel Trypanosoma brucei Methionyl-tRNA synthetase inhibitors” (Eur J Med Chem, 2016)

What was measured:
Trypanosoma brucei [1] = test: Binding affinity to Trypanosoma brucei methionyl-tRNA synthetase assessed as change in melting temperature at 100 uM by SYPRO orange dye based thermal shift assay
Summary of the method: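 TbMetRS in 100 mM HEPES pH 7.5, 100 mM NaCl, 10 mM ATP-Mg with SYPRO Orange; compound at 100 µM final. Fluorescence measured in triplicate from 25 to 90 °C in 0.2 °C steps. Tm taken as the temperature of the first-derivative maximum.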

[2] = Inhibition of Trypanosoma brucei methionyl tRNA synthetase preincubated for 15 mins followed by L-methionine substrate addition measured after 120 mins by ATP- depletion chemiluminescence assay
Summary of the method: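 Triplicate. Compound pre-incubated 15 min at room temperature with 50 nM TbMetRS, 200 µg/mL E. coli tRNA, 0.1 U/mL pyrophosphatase, 0.2 mM spermine, BSA, DTT, 25 mM HEPES-KOH pH 7.9, 10 mM MgCl2, 50 mM KCl, 2% DMSO. Started with 100 nM ATP and 32 µM L-methionine; after 120 min, Kinase-Glo luminescence read. IC50 from sigmoidal dose-response fit.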

Trypanosoma brucei [3] = test: Antitrypanosomal activity against Trypanosoma brucei 427 bloodstream forms assessed as parasitic growth inhibition after 48 hrs by alamar blue assay; type: functional; conditions: Trypanosoma brucei, 427, 48 h
Summary of the method: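 Bloodstream-form strain 427 trypomastigotes cultured in HMI-9 with 10% FBS, penicillin and streptomycin at 37°C, 5% CO2. Seeded at 1 × 10^4 per well, serial compound dilutions from 20 mM DMSO stocks, triplicate. Growth read with Alamar Blue at 48 h; pentamidine run as positive control in each assay.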

[4] = Cytotoxicity against human CRL-1855 cells assessed as cell viability after 48 hrs by alamar blue assay; type: toxicity, cell-based
Summary of the method: (§1)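 CRL-1855 cells grown in RPMI and HepG2 cells in DMEM/F-12, both with 10% FBS, penicillin and streptomycin. Plated at 5 × 10^3 per well with serial compound dilutions in quadruplicate for 48 h. Alamar Blue added for a further 4 h at 37 °C, 5% CO2. OD570–600 viability referenced to untreated cells.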

[5] = Cytotoxicity against human HepG2 cells assessed as cell viability after 48 hrs by alamar blue assay; type: toxicity, cell-based; summary of the method: as §1
[6] = Cmax in mouse at 50 mg/kg, administered through oral gavage by LC-MS analysis; type: ADME, organism-based; parameters: dose 50 mg/kg, route oral; conditions: in vivo
Summary of the method: (§2)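 Mice dosed by oral gavage at 50 mg/kg in 0.2 mL vehicle (7% tween80, 3% ethanol, 5% DMSO, 0.9% saline); plasma compound levels followed to give Cmax and AUC.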

[7] = AUC in mouse at 50 mg/kg, administered through oral gavage by LC-MS analysis; type: ADME, organism-based; conditions: in vivo; summary of the method: as §2
[8] = Selectivity index, ratio of EC50 for human CRL-1855 cells to EC50 for Trypanosoma brucei 427 bloodstream forms; type: toxicity, cell-based; conditions: read-out: Ratio EC50
Trypanosoma brucei [9] = test: (§3) Inhibition of Trypanosoma brucei 427 recombinant full length N-terminal 6His-tagged methionyl tRNA synthetase expressed in Escherichia coli assessed as decrease in incorporation of [3H]L-methionine into tRNA at 10 uM preincubated for 15 mins followed by Escherichia coli tRNA addition measured after 120 mins by scintillation counting method
Trypanosoma brucei [10] = test: as §3, with “1” for “10”

Row | Compound | ΔTm (Trypanosoma brucei [1]) [°C] | IC50 [2] [nM] | EC50 (Trypanosoma brucei [3]) [nM] | other results
1 | O=C(Cc1cc(Cl)cc(Cl)c1)N1CCCC(c2nc3c(Cl)cccc3[nH]2)C1 (stereo not given) | 7.4 | 926 | 8810 | 
2 | O=C(N[C@H]1CCCN(c2nc3nc(Cl)ccc3[nH]2)C1)c1cc(Cl)cc(Cl)c1 | 0 | > 10000 | > 20000 | 
3 | Clc1cc(Cl)cc(CNC2CCN(c3nc4nc(Cl)ccc4[nH]3)CC2)c1 | 5.8 | 4970 | 13300 | 
4 | Clc1cc(Cl)cc(CO[C@H]2CCCN(c3nc4nc(Cl)ccc4[nH]3)C2)c1 | 7.5 | 196 | 8800 | 
5 | Clc1cc(Cl)cc(CNCCSc2nc3nc(Cl)ccc3[nH]2)c1 |  | 1050 | 1400 | 
6 | O=C(Nc1cc(Cl)cc(Cl)c1)[C@H]1CCCN(c2nc3nc(Cl)ccc3[nH]2)C1 | 2.6 | > 10000 | > 20000 | 
7 | Cc1cc2cc(C(=O)N3CCCC(c4nc5ccccc5[nH]4)C3)ccc2o1 (stereo not given) |  |  |  | inhibition (Trypanosoma brucei [9]): 78%; inhibition (Trypanosoma brucei [10]): 20%
8 | Clc1cc(Cl)cc(CCN2CCCC(c3nc4nc(Cl)ccc4[nH]3)C2)c1 (stereo not given) | 6 | > 10000 | 3760 | 
9 | O=C(Cc1cc(Cl)cc(Cl)c1)N1CCCC(c2nc3ccccc3[nH]2)C1 (stereo not given) | 7.8 | 288 | > 5000 | 
10 | Clc1cc(Cl)cc(CNC2CN(c3nc4nc(Cl)ccc4[nH]3)C2)c1 | 6.4 | 2170 | 15300 | 
11 | Clc1cc(Cl)cc(CNCCCc2nc3ccc(Cl)cc3[nH]2)c1 | 10.8 | 243 | 2150 | 
12 | CCN(CC)CCCC(C)Nc1c2ccc(Cl)cc2nc2ccc(OC)cc12 (stereo not given) [QUINACRINE] |  |  |  | EC50 at 48 h [4]: 2120 nM; EC50 at 48 h [5]: 11900 nM
13 | N=C(N)c1ccc(OCCCCCOc2ccc(C(=N)N)cc2)cc1 [PENTAMIDINE] |  |  | 0.9 | 
14 | Clc1cc(Cl)cc(CNC2CCCC(c3nc4cc(Cl)ccc4[nH]3)C2)c1 (stereo not given) | 12.6 | 580 | 1950 | 
15 | Clc1cc(Cl)cc(CNC2CCCCN(c3nc4nc(Cl)ccc4[nH]3)C2)c1 (stereo not given) | 6.8 | 682 | 1810 | 
16 | Clc1cc(Cl)cc(CN[C@@H]2CCN(c3nc4ccc(Cl)nc4[nH]3)C2)c1 | 7.2 | 696 | 9010 | 

Continued, in another order:

Row | ΔTm (Trypanosoma brucei [1]) [°C] | IC50 [2] [nM] | EC50 (Trypanosoma brucei [3]) [nM] | Compound | other results
17 | 7.2 | 60 | 1400 | O=C(Cc1cc(Cl)cc(Cl)c1)N1CCCC(c2nc3cc(Cl)ccc3[nH]2)C1 (stereo not given) | EC50 at 48 h [4]: 22800 nM; EC50 at 48 h [5]: 35400 nM
18 | 18.4 | < 50 | 82 | Clc1cc(Cl)cc(CNC2CCCN(c3nc4nc(Cl)ccc4[nH]3)C2)c1 (stereo not given) | EC50 at 48 h [4]: 46200 nM; EC50 at 48 h [5]: > 50000 nM
19 | 19 | < 50 | 39 | Clc1cc(Cl)cc(CN[C@H]2CCCN(c3nc4nc(Cl)ccc4[nH]3)C2)c1 | EC50 at 48 h [4]: 29300 nM; EC50 at 48 h [5]: 49000 nM; Cmax [6]: 37.6 µM; AUC [7]: 104 µM·h; selectivity ratio [8]: 751
20 | 12.8 | < 50 | 307 | Clc1cc(Cl)cc(CNCCCc2nc3ccc(Cl)nc3[nH]2)c1 | EC50 at 48 h [4]: 45700 nM; EC50 at 48 h [5]: 45600 nM
21 | 14.4 | < 50 | 343 | Clc1cc(Cl)cc(NCC2CCCN(c3nc4nc(Cl)ccc4[nH]3)C2)c1 (stereo not given) | EC50 at 48 h [4]: 15400 nM; EC50 at 48 h [5]: 29200 nM
22 | 11.4 | < 50 | 1540 | Clc1cc(Cl)cc(CN[C@H]2CCN(c3nc4ccc(Cl)nc4[nH]3)C2)c1 | 
23 | 13.1 | 106 | 580 | Clc1cc(Cl)cc(CN[C@@H]2CCC[C@H](c3nc4nc(Cl)ccc4[nH]3)C2)c1 | 
24 | 13.1 | 192 | 999 | Clc1cc(Cl)cc(CN[C@@H]2CCCN(c3nc4nc(Cl)ccc4[nH]3)C2)c1 | 
25 | 14.2 | 124 | 359 | Clc1cc(Cl)cc(CNC2CCCC(c3nc4nc(Cl)ccc4[nH]3)C2)c1 (stereo not given) | EC50 at 48 h [4]: 33100 nM; EC50 at 48 h [5]: 32300 nM
